STAT1 blocker: reduces IFN-gamma driven STAT1 reporter signal; inhibition, % at 5.5 µM; AID 920; 0.35% of 200,000 active; NIH 3T3 STAT1-luciferase reporter, luminescence;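 active = inhibition above a set limit, the mean inhibition across all tested compounds plus 3 SD, cut at about 34% in these data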
STAT3 inh: inhibitors of IL-6 induced STAT3 signaling. 0.89% of 190,000 active. inhibition, % at 5.5 µM. U3A cells, IL-6 STAT3-luciferase reporter, luminescence; host cell line lacks STAT1. AID 862;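 active = inhibition above the mean inhibition across all screened compounds plus 3 SD, cut at about 44% in these data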
STAT3 activator: STAT3 signaling activation | U3A cells, IL-6 STAT3-luciferase reporter, luminescence; 100% = signal with IL-6 EC80 alone | activation (% of control), % at 5.6 µM | 0.91% of 190,000 active;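 active = activation above the screen-wide mean of compound activation plus 3 SD, cut at about 130% in these data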
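Material: human STAT1-deficient U3A cells with stable STAT3-luciferase reporter / Probe or stimulus: IL-6 stimulus at 33 ng/mL final / Schedule: 1 h compound pre-exposure, 6 h IL-6 stimulation, 37 °C / Technique: luminescence / Read-out basis: percent of IL-6-only median luminescence / Control set: IL-6-only high control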
NF-kB neuron act: raises NF-kB expression in human neuronal cells; NF-kB reporter expression; active compounds read high; 1.6% of 190,000 active; AID 1239; fold change at 12.5 µM; in the data active = fold change above about 3.3
APP 5'UTR act: APP 5'UTR luciferase reporter activation | SH-SY5Y APP 5'UTR luciferase reporter, luminescence; zero percent = DMSO vehicle wells | activation, % at 2 µM | 1% of 190,000 active;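 active = activation above a set limit, based on mean plus 3 SD of controls, cut at about 140% in these data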
STAT1 activator: activators of IFN-gamma induced STAT1 signaling; activation (% of control), % at 5.5 µM; NIH 3T3 STAT1-luciferase reporter, luminescence; 100% = IFN-gamma alone, no compound; 2.6% of 200,000 active; AID 932;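 active = activation above the screen-wide mean activation plus 3 SD, cut at about 130% in these data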
Numbers stand for hits. Only some compounds are listed: those with a hit (about 5.1% of all), similar ones and a draw of the others.

For CC1CCC(NC(=O)C(NC(=O)c2ccccc2)C(C)C)CC1 (configuration not stated) the results were STAT1 blocker inactive, STAT3 inh inactive, STAT3 activator inactive, NF-kB neuron act inactive, APP 5'UTR act inactive and STAT1 activator inactive.
`CC(C)c1nc2ccc(Br)cn2c1NC1CCCC1` gave STAT1 blocker inactive, STAT3 inh inactive, STAT3 activator inactive, NF-kB neuron act inactive, APP 5'UTR act inactive and STAT1 activator inactive.
`CC1CN/C(=C\C(=O)c2ccc(Cl)cc2)C(=O)N1` (configuration not stated) gave STAT1 blocker inactive, STAT3 inh inactive, STAT3 activator inactive, NF-kB neuron act 4.7, APP 5'UTR act 175 and STAT1 activator inactive.
For CCn1cnc2cc(NCc3cccs3)ccc21 the results were STAT1 blocker inactive, STAT3 inh inactive, STAT3 activator inactive, NF-kB neuron act inactive, APP 5'UTR act inactive and STAT1 activator inactive.
`CCc1c(-c2ccccc2)nc2nc(C)c(C)nn12` gave STAT1 blocker inactive, STAT3 inh inactive, STAT3 activator inactive, NF-kB neuron act inactive, APP 5'UTR act inactive and STAT1 activator inactive.
CCC(=O)Nc1cccc(-c2nnc(SCC(=O)c3ccccc3)n2C)c1 was read as STAT1 blocker inactive, STAT3 inh inactive, STAT3 activator inactive, NF-kB neuron act inactive, APP 5'UTR act inactive and STAT1 activator 148.
N/C(=N\OC(=O)c1ccc(Br)o1)c1ccccn1 was read as STAT1 blocker inactive, STAT3 inh inactive, STAT3 activator inactive, NF-kB neuron act 3.7, APP 5'UTR act 149 and STAT1 activator inactive.
For O=C(NCc1ccco1)c1sc2cc(F)ccc2c1Cl the results were STAT1 blocker inactive, STAT3 inh inactive, STAT3 activator inactive, NF-kB neuron act inactive, APP 5'UTR act inactive and STAT1 activator inactive.
O=C1c2cccnc2C(Nc2ccc(Br)cc2Br)N1Cc1cccs1 (configuration not stated) was read as STAT1 blocker inactive, STAT3 inh inactive, STAT3 activator inactive, NF-kB neuron act inactive, APP 5'UTR act inactive and STAT1 activator inactive.
Screening O=C(CCC(=O)OCc1ccc(Br)cc1)Nc1ccccc1 returned STAT1 blocker inactive, STAT3 inh inactive, STAT3 activator inactive, NF-kB neuron act inactive, APP 5'UTR act inactive and STAT1 activator inactive.
CC(C)c1cc(C(=O)Nc2ccc3c(c2)OCO3)no1 was read as STAT1 blocker inactive, STAT3 inh inactive, STAT3 activator inactive, NF-kB neuron act 6.4, APP 5'UTR act 145 and STAT1 activator inactive.
`OC1CCN(c2c3c(nc4cc(-c5ccc(F)cc5)nn24)CCC3)CC1` gave STAT1 blocker inactive, STAT3 inh inactive, STAT3 activator inactive, NF-kB neuron act inactive, APP 5'UTR act inactive and STAT1 activator inactive.
`O=C(Nc1cccc(F)c1)c1ccc2c(c1)OCO2` gave STAT1 blocker inactive, STAT3 inh inactive, STAT3 activator inactive, NF-kB neuron act 3.5, APP 5'UTR act inactive and STAT1 activator inactive.
Screening CCOc1cccc2cc(-c3csc(NC(=O)CCC(=O)NCCN4CCCCC4C)n3)c(=O)oc12 (configuration not stated) returned STAT1 blocker inactive, STAT3 inh inactive, STAT3 activator inactive, NF-kB neuron act 6.82, APP 5'UTR act 177.9 and STAT1 activator 144.8.
`CC(C)(C)C(=O)COC(=O)c1ccccc1O` gave STAT1 blocker inactive, STAT3 inh inactive, STAT3 activator inactive, NF-kB neuron act inactive, APP 5'UTR act inactive and STAT1 activator inactive.
For CCOC(=O)C1(Cc2ccccc2C(F)(F)F)CCN(CCCn2cccn2)CC1 the results were STAT1 blocker inactive, STAT3 inh inactive, STAT3 activator inactive, NF-kB neuron act inactive, APP 5'UTR act inactive and STAT1 activator inactive.
Cn1ccnc1SCc1cn2cc(Br)ccc2n1 was read as STAT1 blocker inactive, STAT3 inh inactive, STAT3 activator inactive, NF-kB neuron act inactive, APP 5'UTR act 163.9 and STAT1 activator inactive.
For O=C(CCCc1cccs1)Nc1nc2c(s1)CCCC2 the results were STAT1 blocker inactive, STAT3 inh inactive, STAT3 activator 133, NF-kB neuron act inactive, APP 5'UTR act inactive and STAT1 activator inactive.
`COc1ccc2c(c1)c(=O)oc1cc(O)ccc12` gave STAT1 blocker inactive, NF-kB neuron act inactive, APP 5'UTR act inactive and STAT1 activator inactive.
`Cc1ccc(NC(=O)CCC(=O)NNC(=O)c2ccccc2Cl)c(C)c1` gave STAT1 blocker inactive, STAT3 inh inactive, STAT3 activator inactive, NF-kB neuron act inactive, APP 5'UTR act inactive and STAT1 activator inactive.
C(=N\Nc1nc2ccccc2[nH]1)/c1c[nH]c2ccccc12 was read as STAT1 blocker inactive, STAT3 inh inactive, STAT3 activator inactive, NF-kB neuron act inactive, APP 5'UTR act inactive and STAT1 activator 130.
Screening CSc1nc2ccccc2c(=O)n1C1CCOC(C)(C)C1 (configuration not stated) returned STAT1 blocker inactive, STAT3 inh inactive, STAT3 activator inactive, NF-kB neuron act inactive, APP 5'UTR act inactive and STAT1 activator inactive.
Screening O=c1c2c(nc3cc(-c4cccc(F)c4)[nH]n13)CCC2 returned STAT1 blocker inactive, STAT3 inh inactive, STAT3 activator inactive, NF-kB neuron act 4.2, APP 5'UTR act inactive and STAT1 activator 130.1.
Screening CC(O)CNc1nc2ccccc2n1CC(=O)N1CCN(Cc2ccccc2)CC1 (configuration not stated) returned STAT1 blocker inactive, STAT3 inh inactive, STAT3 activator inactive, NF-kB neuron act inactive, APP 5'UTR act inactive and STAT1 activator inactive.
`Cc1csc(NC(=O)c2cccn2C)n1` gave STAT1 blocker inactive, STAT3 inh inactive, STAT3 activator inactive, NF-kB neuron act inactive, APP 5'UTR act inactive and STAT1 activator 131.1.
c1ccn2cc(C34CC5CC(CC(C5)C3)C4)nc2c1 was read as STAT1 blocker inactive, STAT3 inh inactive, STAT3 activator inactive, APP 5'UTR act inactive and STAT1 activator inactive.
`Cc1ccccc1C(=O)N/N=C/c1ccccn1` gave STAT1 blocker inactive, STAT3 inh inactive, STAT3 activator inactive, NF-kB neuron act inactive, APP 5'UTR act inactive and STAT1 activator 136.2.
For Cn1cccc1C(=O)Nc1nc(-c2ccccn2)cs1 the results were STAT1 blocker inactive, STAT3 inh inactive, STAT3 activator inactive, NF-kB neuron act 5.11, APP 5'UTR act inactive and STAT1 activator 135.3.
For Cc1ccc(C(=O)CSc2nnc(C(C)C)n2C)cc1C the results were STAT1 blocker inactive, STAT3 inh inactive, STAT3 activator inactive, NF-kB neuron act 3.4, APP 5'UTR act inactive and STAT1 activator inactive.

Screening results (PubChem BioAssay)
